Measurements reported in ChEMBL document CHEMBL1155429, “Discovery of a biaryl cyclohexene carboxylic acid (MK-6892): a potent and selective high affinity niacin receptor full agonist with reduced flushing profiles in animals as a preclinical candidate” (J Med Chem, 2010).
The source made the active and inactive calls.

What was measured:
[1] = (§1) Bioavailability in rat at 1.0 mg/kg, iv or 2 mg/kg, po; format: ADME, organism-based; details: in vivo
How it was run: (§2)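 PK: iv 1.0 mpk in DMSO/Tween-80/water (5:10:85) for rats, EtOH/PEG400/water (10:40:50) for dogs and monkeys; oral 2 mpk in 0.5% methylcellulose for rats and dogs.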

[2] = Clearance in rat at 1.0 mg/kg, iv or 2 mg/kg, po; format: ADME, organism-based; details: in vivo; how it was run: as §2
[3] = (§3) Volume of distribution in rat at 1.0 mg/kg, iv or 2 mg/kg, po; format: ADME, organism-based; details: in vivo; how it was run: as §2
[4] = (§4) Half life in rat at 1.0 mg/kg, iv or 2 mg/kg, po; format: ADME, organism-based; details: in vivo; how it was run: as §2
[5] = molecular target: Hydroxycarboxylic acid receptor 3 (Homo sapiens) (UniProt P49019); assay: Binding affinity to GPR109B
Hydroxycarboxylic acid receptor 3 (Homo sapiens), sequence (P49019 whole entry): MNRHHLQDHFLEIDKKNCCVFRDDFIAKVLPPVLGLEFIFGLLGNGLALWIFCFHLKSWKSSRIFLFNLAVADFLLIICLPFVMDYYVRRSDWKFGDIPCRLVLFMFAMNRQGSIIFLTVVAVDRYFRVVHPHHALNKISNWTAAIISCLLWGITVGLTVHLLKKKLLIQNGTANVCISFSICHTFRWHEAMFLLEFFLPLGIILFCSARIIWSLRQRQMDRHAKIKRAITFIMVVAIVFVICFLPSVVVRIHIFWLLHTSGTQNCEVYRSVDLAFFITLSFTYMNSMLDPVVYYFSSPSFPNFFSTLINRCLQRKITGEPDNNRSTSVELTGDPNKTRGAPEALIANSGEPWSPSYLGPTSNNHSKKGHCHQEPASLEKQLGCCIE

[6] = molecular target: Hydroxycarboxylic acid receptor 1 (Homo sapiens) (UniProt Q9BXC0); assay: Binding affinity to GPR81
Hydroxycarboxylic acid receptor 1 (Homo sapiens), sequence (Q9BXC0 whole entry): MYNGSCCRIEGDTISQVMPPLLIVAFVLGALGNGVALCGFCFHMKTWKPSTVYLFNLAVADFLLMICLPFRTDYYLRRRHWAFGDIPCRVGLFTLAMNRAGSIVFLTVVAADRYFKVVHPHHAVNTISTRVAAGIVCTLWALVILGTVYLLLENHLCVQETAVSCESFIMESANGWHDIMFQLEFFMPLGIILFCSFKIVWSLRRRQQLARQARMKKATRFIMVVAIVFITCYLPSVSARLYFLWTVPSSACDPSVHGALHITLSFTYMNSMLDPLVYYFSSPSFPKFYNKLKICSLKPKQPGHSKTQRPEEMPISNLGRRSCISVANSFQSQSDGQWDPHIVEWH

[7] = species: Canis lupus familiaris; assay: (§5) Agonist activity at dog nicotinic acid receptor by [35S]GTPgammaS binding assay; format: functional
How it was run: (§6)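 [35S]GTPγS exchange functional assay on membranes from cells expressing the dog NA receptor; full agonism judged relative to NA; EC50 determined.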

[8] = tested on: Canis familiaris; assay: Antilipolytic activity in dog assessed as reduction plasma free fatty acids levels at 100 mg/kg, po; format: functional, Canis lupus familiaris; design: scale not given: the % may be the effect or the level left
How it was run: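 Fasted conscious dogs dosed orally; plasma FFA followed over time relative to baseline; n = 3-7 per group.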

[9] = tested on: Canis familiaris; assay: Antilipolytic activity in po dosed dog assessed as drug concentration causing maximum reduction plasma free fatty acids levels; format: functional, Canis lupus familiaris
How it was run: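 Dose-based dog measure: dose producing maximal plasma FFA suppression after oral dosing in fasted conscious dogs, read from oral dose-ranging FFA data.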

[10] = tested on: Canis familiaris; assay: Toxicity in po dosed dog assessed as threshold dose at which induction of flushing-mediated-vasodilation occurs in ears by spectrocolorimetry; format: functional, Canis lupus familiaris
How it was run: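 Conscious dogs dosed orally; flushing scored by ear spectrocolorimetry plus vocal and physical agitation; threshold dose = dose causing vasodilation in a subset of animals.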

[11] = Toxicity in po dosed dog assessed as Cmax at which threshold dose of vasodilation occurs in ears by spectrocolorimetry; format: organism-based, Canis lupus familiaris; details: in vivo, read-out: Activity
How it was run: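 Oral dosing in conscious dogs; Cmax(TDV) = average maximal blood compound level at the threshold dose for vasodilation, which was assessed by ear spectrocolorimetry.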

[12] = tested on: Canis familiaris; assay: Antilipolytic activity in po dosed dog assessed as reduction plasma free fatty acids levels; details: Canis lupus familiaris
[13] = molecular target: T1, Cytochrome P450 2C8 (Homo sapiens, UniProt P10632); assay: Inhibition of CYP2C8; format: ADME
T1 sequence (P10632 whole entry): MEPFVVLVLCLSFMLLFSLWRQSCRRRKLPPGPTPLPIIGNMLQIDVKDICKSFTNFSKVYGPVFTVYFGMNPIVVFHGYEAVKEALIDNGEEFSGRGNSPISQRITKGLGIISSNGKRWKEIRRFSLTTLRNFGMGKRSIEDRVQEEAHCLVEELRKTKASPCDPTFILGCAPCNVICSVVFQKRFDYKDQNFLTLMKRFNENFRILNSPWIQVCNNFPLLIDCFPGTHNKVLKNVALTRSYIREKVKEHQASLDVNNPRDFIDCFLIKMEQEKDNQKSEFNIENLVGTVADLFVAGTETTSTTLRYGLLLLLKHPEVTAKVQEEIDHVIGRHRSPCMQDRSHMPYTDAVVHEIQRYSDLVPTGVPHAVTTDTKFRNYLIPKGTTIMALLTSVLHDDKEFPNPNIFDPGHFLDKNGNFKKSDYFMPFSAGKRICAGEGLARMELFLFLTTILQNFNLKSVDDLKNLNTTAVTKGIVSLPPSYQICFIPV
How it was run: (§7)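 CYP2C8, 2D6 and 3A4 inhibition measured as IC50.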

[14] = molecular target: Cytochrome P450 2D6 (Homo sapiens, UniProt P10635); assay: Inhibition of CYP2D6; format: ADME; how it was run: as §7
Cytochrome P450 2D6, sequence (P10635 whole entry): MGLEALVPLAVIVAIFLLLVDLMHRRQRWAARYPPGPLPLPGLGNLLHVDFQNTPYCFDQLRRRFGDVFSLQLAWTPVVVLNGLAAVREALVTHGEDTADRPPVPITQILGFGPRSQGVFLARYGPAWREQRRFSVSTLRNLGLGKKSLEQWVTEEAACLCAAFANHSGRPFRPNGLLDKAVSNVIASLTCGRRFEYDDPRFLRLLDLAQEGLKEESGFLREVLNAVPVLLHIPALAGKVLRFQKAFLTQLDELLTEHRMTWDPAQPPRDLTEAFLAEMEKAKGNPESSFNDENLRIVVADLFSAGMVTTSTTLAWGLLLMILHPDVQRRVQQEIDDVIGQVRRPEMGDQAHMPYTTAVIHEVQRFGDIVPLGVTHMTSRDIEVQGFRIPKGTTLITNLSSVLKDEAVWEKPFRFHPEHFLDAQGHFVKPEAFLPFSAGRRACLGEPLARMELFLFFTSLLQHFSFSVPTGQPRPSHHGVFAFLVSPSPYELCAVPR

[15] = molecular target: Cytochrome P450 2C9 (Homo sapiens, UniProt P11712); assay: Inhibition of CYP2C9; format: ADME
Cytochrome P450 2C9, sequence (P11712 whole entry): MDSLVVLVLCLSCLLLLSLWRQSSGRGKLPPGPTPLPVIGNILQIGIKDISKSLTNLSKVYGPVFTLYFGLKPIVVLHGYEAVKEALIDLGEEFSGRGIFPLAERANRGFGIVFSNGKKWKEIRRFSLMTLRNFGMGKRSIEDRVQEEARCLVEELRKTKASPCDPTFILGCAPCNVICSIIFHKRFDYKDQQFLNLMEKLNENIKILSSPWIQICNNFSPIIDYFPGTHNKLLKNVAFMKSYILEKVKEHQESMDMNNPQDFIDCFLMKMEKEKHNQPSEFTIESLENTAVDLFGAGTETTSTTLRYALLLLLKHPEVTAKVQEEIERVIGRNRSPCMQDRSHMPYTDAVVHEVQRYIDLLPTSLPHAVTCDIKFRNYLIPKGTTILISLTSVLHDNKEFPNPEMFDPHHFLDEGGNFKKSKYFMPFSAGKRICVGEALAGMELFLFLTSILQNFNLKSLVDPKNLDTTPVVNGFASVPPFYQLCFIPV

[16] = Bioavailability in dog at 1.0 mg/kg, iv or 2 mg/kg, po; format: ADME, organism-based, Canis lupus familiaris; details: in vivo; how it was run: as §2
[17] = Bioavailability in mouse at 1.0 mg/kg, iv or 2 mg/kg, po; format: ADME, organism-based; details: in vivo
[18] = Bioavailability in rhesus monkey at 1.0 mg/kg, iv or 2 mg/kg, po; format: ADME, organism-based, Macaca mulatta; details: in vivo; how it was run: as §2
[19] = Clearance in dog at 1.0 mg/kg, iv or 2 mg/kg, po; format: ADME, organism-based, Canis lupus familiaris; details: in vivo; how it was run: as §2
[20] = Clearance in mouse at 1.0 mg/kg, iv or 2 mg/kg, po; format: ADME, organism-based; details: in vivo
[21] = Clearance in rhesus monkey at 1.0 mg/kg, iv or 2 mg/kg, po; format: ADME, organism-based, Macaca mulatta; details: in vivo; how it was run: as §2
[22] = Volume of distribution in dog at 1.0 mg/kg, iv or 2 mg/kg, po; format: ADME, organism-based, Canis lupus familiaris; details: in vivo; how it was run: as §2
[23] = Volume of distribution in mouse at 1.0 mg/kg, iv or 2 mg/kg, po; format: ADME, organism-based; details: in vivo
[24] = Volume of distribution in rhesus monkey at 1.0 mg/kg, iv or 2 mg/kg, po; format: ADME, organism-based, Macaca mulatta; details: in vivo; how it was run: as §2
[25] = Half life in dog at 1.0 mg/kg, iv or 2 mg/kg, po; format: ADME, organism-based, Canis lupus familiaris; details: in vivo; how it was run: as §2
[26] = Half life in mouse at 1.0 mg/kg, iv or 2 mg/kg, po; format: ADME, organism-based; details: in vivo
[27] = Half life in rhesus monkey at 1.0 mg/kg, iv or 2 mg/kg, po; format: ADME, organism-based, Macaca mulatta; details: in vivo; how it was run: as §2
[28] = Drug level in NA-receptor null C57BL/6 mouse blood at 100 mg/kg, po after 15 mins; format: ADME, organism-based; design: dose 100 mg/kg, route oral
How it was run: (§8)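 Fed wild-type or NA receptor null mice on C57Bl/6 background dosed orally at 100 mpk; blood drawn 15 min postdose for plasma FFA and compound blood level; n = 8/group.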

[29] = Drug level in wild-type C57BL/6 mouse blood at 100 mg/kg, po after 15 mins; format: ADME, organism-based; design: dose 100 mg/kg, route oral; how it was run: as §8
[30] = as §5; format: functional, Canis lupus familiaris; how it was run: as §6
[31] = tested on: Mus musculus; assay: Antilipolytic activity in wild-type C57BL/6 mouse assessed as reduction plasma free fatty acids levels at 100 mg/kg, po after 15 mins; format: functional; design: scale not given: the % may be the effect or the level left; how it was run: as §8
[32] = tested on: Mus musculus; assay: Antilipolytic activity in NA-receptor null C57BL/6 mouse assessed as reduction plasma free fatty acids levels at 100 mg/kg, po after 15 mins; format: functional, organism-based; design: dose 100 mg/kg; how it was run: as §8
[33] = tested on: Rattus norvegicus; assay: Antilipolytic activity in rat assessed as reduction plasma free fatty acids levels at 100 mg/kg, po; format: functional; design: scale not given: the % may be the effect or the level left
How it was run: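 Conscious rats dosed orally, dose range 1–100 mpk; plasma FFA measured over 4 h and expressed relative to t = 0 level; n ≥ 5 per group.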

[34] = tested on: Rattus norvegicus; assay: Antilipolytic activity in po dosed rat assessed as reduction plasma free fatty acids levels
[35] = tested on: Rattus norvegicus; assay: Toxicity in rat assessed as induction of induction of flushing-mediated vasodilation in ears at 100 mg/kg, sc by laser doppler flowmetry; format: functional, organism-based; design: dose 100 mg/kg
How it was run: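 Anesthetized rats dosed subcutaneously in a dose-ranging study; ear blood perfusion monitored by laser Doppler flowmetry; n ≥ 5 per group.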

[36] = tested on: Rattus norvegicus; assay: Toxicity in rat assessed as flushing-mediated vasodilation at 100 mg/kg, ip by laser doppler flowmetry; format: functional, organism-based; design: dose 100 mg/kg
[37] = tested on: Rattus norvegicus; assay: Plasma concentration in rat at 100 mg/kg, ip; format: ADME, organism-based; design: dose 100 mg/kg, route intraperitoneal; details: in vivo
[38] = tested on: Rattus norvegicus; assay: Toxicity in ip dosed rat assessed as induction of induction of flushing-mediated vasodilation in ears by laser doppler flowmetry; format: functional
[39] = tested on: Rattus norvegicus; assay: Toxicity in rat assessed as induction of flushing-mediated vasodilation in ears at 100 mg/kg, sc by laser doppler flowmetry; details: in vivo
[40] = tested on: Rattus norvegicus; assay: as §1; format: ADME, organism-based; details: in vivo; how it was run: as §2
[41] = tested on: Rattus norvegicus; assay: as §3; format: ADME, organism-based; details: in vivo; how it was run: as §2
[42] = tested on: Rattus norvegicus; assay: as §4; format: ADME, organism-based; details: in vivo; how it was run: as §2

Compound `CC(Cc1nc(-c2ccc(O)cn2)no1)C(=O)NC1=C(C(=O)O)CCCC1` (single isomer, unassigned) [listing 1 of 2 here] has a bioavailability [1] of 19%, a clearance [2] of 1.1 mL/min/kg and a Vd [3] of 0.21 L/kg. The half-life [4] was 3.6 h.

For `O=C(CCc1nc(-c2ccc(O)cn2)no1)Nc1ccccc1C(=O)O`, the Activity [5] was “inactive”, the Activity [6] was “inactive” and the Activity [7] was “Active”.

`CC(C)(Cc1nc(-c2ccc(O)cn2)no1)C(=O)NC1=C(C(=O)O)CCCC1` gave an Activity [8] of 85%, an Activity [9] of 10 mg/kg and an Activity [10] of 100 mg/kg. For the same compound, the Cmax [11] was 182 µM, the EC50 [12] was 16.5 µM and the IC50 [13] was > 100 µM. The IC50 [14] was > 100 µM, the IC50 [15] was 39 µM and the Activity [5] was “inactive”. The Activity [6] was “inactive”, the bioavailability [1] was 24% and the bioavailability [16] was 90%. The bioavailability [17] was 45%, the bioavailability [18] was 14% and the clearance [2] was 0.4 mL/min/kg. It also gave a clearance [19] of 1.8 mL/min/kg, a clearance [20] of 1.3 mL/min/kg and a clearance [21] of 0.4 mL/min/kg. For the same compound, the Vd [3] was 0.15 L/kg, the Vd [22] was 0.27 L/kg and the Vd [23] was 0.2 L/kg. For the same compound, the Vd [24] was 0.08 L/kg, the half-life [4] was 4.3 h and the half-life [25] was 7.6 h. The half-life [26] was 6.4 h, the half-life [27] was 4.9 h and the concentration at 0.25 h [28] was 148 µM. The concentration at 0.25 h [29] was 229 µM, the EC50 [30] was 1.3 µM and the Activity [31] was 36%. The Activity [32] was “inactive”, the Activity [33] was 85% and the EC50 [34] was 67 µM. For the same compound, the Activity [35] was “Toxic”, the Activity [36] was “Toxic” and the concentration [37] was 555 µM. For the same compound, the Activity [38] was 560 µM and the Activity [39] was “Toxic”.

`O=C(O)c1cccnc1` [NIACIN] gave an Activity [9] of 6 mg/kg, an Activity [10] of 3 mg/kg and a Cmax [11] of 14.6 µM. For the same compound, the EC50 [12] was 2.7 µM, the Activity [31] was 43% and the Activity [32] was “inactive”. It also gave an EC50 [34] of 2.2 µM and an Activity [38] of 9.4 µM.

With `O=C(CCc1nc(-c2ccc(O)cn2)no1)NC1=C(C(=O)O)CCCC1` the Activity [5] was “inactive”, the Activity [6] was “inactive” and the bioavailability [1] was 22%. For the same compound, the bioavailability [16] was 33%, the clearance [2] was 2 mL/min/kg and the clearance [19] was 1.3 mL/min/kg. For the same compound, the Vd [3] was 0.11 L/kg, the Vd [22] was 0.18 L/kg and the half-life [4] was 2 h. The half-life [25] was 2.1 h and the Activity [7] was “Active”.

With `CC(Cc1nc(-c2ccc(O)cn2)no1)C(=O)NC1=C(C(=O)O)CCCC1` (single isomer, unassigned; enantiomer B) [listing 1 of 2 here] the Activity [5] was “inactive”, the Activity [6] was “inactive” and the Activity [7] was “Active”.

Work on `CC(Cc1nc(-c2ccc(O)cn2)no1)C(=O)NC1=C(C(=O)O)CCCC1` (single isomer, unassigned; enantiomer B) [listing 2 of 2 here] yielded an F [40] of 23%, a Vd [41] of 0.25 L/kg and a t1/2 [42] of 4.1 h.

With `CC(Cc1nc(-c2ccc(O)cn2)no1)C(=O)NC1=C(C(=O)O)CCCC1` (single isomer, unassigned) [listing 2 of 2 here] the Activity [5] was “inactive”, the Activity [6] was “inactive” and the Activity [7] was “Active”.
